In brackets after ≈: the same amount, converted by molar mass.
Legend:
[1] = tested on: Enterococcus faecalis; assay: Antibacterial activity against Enterococcus faecalis STCO-19; assay type: functional
Procedure, shortened: (§1)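 MIC by microtiter broth dilution. For racemic samples, the measured MIC was divided by two, since only one oxazolidinone enantiomer is antibacterial.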

[2] = tested on: Staphylococcus aureus; assay: Antibacterial activity against Staphylococcus aureus SFCO-1a cell line.; assay type: functional; procedure, shortened: as §1

Compound | MIC [1] [µg/mL] | MIC [2] [µg/mL]
CC(=O)NCC1CN(c2cccc(I)c2)C(=O)O1 (stereo unspecified) | 128 (≈ 355 µM) | 64 (≈ 178 µM)
CC(=O)NCC1CN(c2ccc(C(C)=O)c(O)c2)C(=O)O1 (stereo unspecified) | 2 (≈ 6.84 µM) | 2 (≈ 6.84 µM)
CC(=O)NC[C@H]1CN(c2ccc3c(c2)CCC3)C(=O)O1 | 4 (≈ 14.6 µM) | 2 (≈ 7.29 µM)
CSc1ccc(N2CC(CNC(C)=O)OC2=O)cc1[N+](=O)[O-] (stereo unspecified) | 8 (≈ 24.6 µM) | 8 (≈ 24.6 µM)
CC(=O)NCC1CN(c2cccc([N+](=O)[O-])c2)C(=O)O1 (stereo unspecified) | 4 (≈ 14.3 µM) | 4 (≈ 14.3 µM)
CC(=O)NCC1CN(c2cccc(Cl)c2)C(=O)O1 (stereo unspecified) | 128 (≈ 476 µM) | 64 (≈ 238 µM)
C#Cc1ccc(N2C[C@H](CNC(C)=O)OC2=O)c(F)c1 | 128 (≈ 463 µM) | 128 (≈ 463 µM)
CSc1cc(N2CC(CNC(C)=O)OC2=O)ccc1C(C)=O (stereo unspecified) | > 128 | > 128
CC(=O)NC[C@H]1CN(c2ccc(C(C)=O)cc2F)C(=O)O1 | 32 (≈ 109 µM) | 32 (≈ 109 µM)
COc1cc(OC)cc(N2CC(CNC(C)=O)OC2=O)c1 (stereo unspecified) | > 128 | > 128
CC(=O)NCC1CN(c2ccccc2)C(=O)O1 (stereo unspecified) | 128 (≈ 546 µM) | 128 (≈ 546 µM)
CC(=O)NCC1CN(c2c(F)cc(C(C)=O)cc2F)C(=O)O1 (stereo unspecified) | > 128 | > 128
CC(=O)NC[C@H]1CN(c2ccc(C(C)=O)c(C)c2)C(=O)O1 | 1 (≈ 3.44 µM) | 1 (≈ 3.44 µM)
CC(=O)NCC1CN(c2cccc(F)c2)C(=O)O1 (stereo unspecified) | 32 (≈ 127 µM) | 32 (≈ 127 µM)
CCCc1cc(N2CC(CNC(C)=O)OC2=O)ccc1C(C)=O (stereo unspecified) | > 128 | > 128
CC(=O)NCC1CN(c2ccc(C(C)=O)c(F)c2)C(=O)O1 (stereo unspecified) | 2 (≈ 6.8 µM) | 1 (≈ 3.4 µM)
CC(=O)NCC1CN(c2ccc(C(C)=O)c(Cl)c2)C(=O)O1 (stereo unspecified) | 2 (≈ 6.44 µM) | 2 (≈ 6.44 µM)
CC(=O)NCC1CN(c2ccc(C(C)=O)c(N)c2)C(=O)O1 (stereo unspecified) | 4 (≈ 13.7 µM) | 4 (≈ 13.7 µM)
CC(=O)NCC1CN(c2cccc(C)c2)C(=O)O1 (stereo unspecified) | 32 (≈ 129 µM) | 32 (≈ 129 µM)
CC(=O)NC[C@H]1CN(c2ccc3ccccc3c2)C(=O)O1 | 8 (≈ 28.1 µM) | 4 (≈ 14.1 µM)
COc1cc(N2CC(CNC(C)=O)OC2=O)ccc1C(C)=O (stereo unspecified) | > 128 | > 128
CC(=O)NCC1CN(c2cccc(N)c2)C(=O)O1 (stereo unspecified) | > 128 | > 128
CC(=O)NC[C@H]1CN(c2ccc3[nH]ccc3c2)C(=O)O1 | > 128 | > 128
CSc1cccc(N2CC(CNC(C)=O)OC2=O)c1 (stereo unspecified) | 16 (≈ 57.1 µM) | 16 (≈ 57.1 µM)

Compound | MIC [1] [µg/mL] | MIC [2] [µg/mL]
CCCc1ccc(N2C[C@H](CNC(C)=O)OC2=O)cc1 | 4 (≈ 14.5 µM) | 2 (≈ 7.24 µM)
CC(=O)NCC1CN(c2cccc(Br)c2)C(=O)O1 (stereo unspecified) | 64 (≈ 204 µM) | 16 (≈ 51.1 µM)
CC(=O)NCC1CN(c2cccc([S+](C)[O-])c2)C(=O)O1 (stereo unspecified) | > 128 | > 128
CC(=O)NCC1CN(c2ccc([S+](C)[O-])c([N+](=O)[O-])c2)C(=O)O1 (stereo unspecified) | 8 (≈ 23.4 µM) | 8 (≈ 23.4 µM)
CCCc1cccc(N2CC(CNC(C)=O)OC2=O)c1 (stereo unspecified) | 128 (≈ 463 µM) | 64 (≈ 232 µM)
CCc1cc(N2CC(CNC(C)=O)OC2=O)ccc1C(C)=O (stereo unspecified) | 8 (≈ 26.3 µM) | 16 (≈ 52.6 µM)
CC(=O)NC[C@H]1CN(c2ccc([N+](=O)[O-])cc2[N+](=O)[O-])C(=O)O1 | > 128 | > 128
CC(=O)NC[C@H]1CN(c2ccc(C)c(C)c2)C(=O)O1 | 16 (≈ 61 µM) | 8 (≈ 30.5 µM)
CC(=O)NCC1CN(c2cc(C)cc(C)c2)C(=O)O1 (stereo unspecified) | > 128 | > 128
CC(=O)NCC1CN(c2ccc([S+](C)[O-])c(C)c2)C(=O)O1 (stereo unspecified) | 8 (≈ 25.8 µM) | 8 (≈ 25.8 µM)
COc1cc([N+](=O)[O-])ccc1N1C[C@H](CNC(C)=O)OC1=O | > 128 | > 128
CC(=O)NCC1CN(c2ccc(C(C)=O)c(I)c2)C(=O)O1 (stereo unspecified) | 32 (≈ 79.6 µM) | 32 (≈ 79.6 µM)
CC(=O)NCC1CN(c2cccc(S(C)(=O)=O)c2)C(=O)O1 (stereo unspecified) | > 128 | > 128
COc1cccc(N2CC(CNC(C)=O)OC2=O)c1 (stereo unspecified) | 64 (≈ 242 µM) | 64 (≈ 242 µM)
CC(=O)NCC1CN(c2ccc(C(C)=O)c([S+](C)[O-])c2)C(=O)O1 (stereo unspecified) | > 128 | > 128
COc1ccc([N+](=O)[O-])cc1N1C[C@H](CNC(C)=O)OC1=O | > 128 | > 128
CC(=O)NCC1CN(c2ccc([S+](C)[O-])cc2)C(=O)O1 (stereo unspecified) | 4 (≈ 13.5 µM) | 4 (≈ 13.5 µM)
CSc1ccc(N2CC(CNC(C)=O)OC2=O)cc1 (stereo unspecified) | 4 (≈ 14.3 µM) | 4 (≈ 14.3 µM)
CC(=O)NCC1CN(c2ccc(C(C)=O)c(S(C)(=O)=O)c2)C(=O)O1 (stereo unspecified) | > 128 | > 128
CC(=O)NCC1CN(c2ccc(C(C)=O)c(Br)c2)C(=O)O1 (stereo unspecified) | 8 (≈ 22.5 µM) | 4 (≈ 11.3 µM)
CCc1cccc(N2CC(CNC(C)=O)OC2=O)c1 (stereo unspecified) | 16 (≈ 61 µM) | 16 (≈ 61 µM)
CC(=O)NCC1CN(c2cccc(O)c2)C(=O)O1 (stereo unspecified) | > 128 | > 128
CC(=O)NC[C@H]1CN(c2ccc(C(C)=O)cc2)C(=O)O1 [DUP-721] | 1 (≈ 3.62 µM) | 0.5 (≈ 1.81 µM)
CC(=O)NC[C@H]1CN(c2ccc3c(c2)CCC3=O)C(=O)O1 [PNU-82965] | 2 (≈ 6.94 µM) | 2 (≈ 6.94 µM)

Reference: ChEMBL document CHEMBL1126182, “Antibacterials. synthesis and structure-activity studies of 3-aryl-2-oxooxazolidines. 4. Multiply-substituted aryl derivatives” (1992)
